Assay results taken from ChEMBL document CHEMBL1149183, “Novel benzo[1,4]diazepin-2-one derivatives as endothelin receptor antagonists” (J Med Chem, 2004).

Key:
Endothelin-1 receptor = target: T1, Endothelin-1 receptor (Homo sapiens, UniProt P25101); test: Antagonist activity towards human recombinant Endothelin A receptor expressed in chinese hamster ovary (CHO) cells determined using [125I]ET1 as radioligand; format: functional, cell-based
T1 sequence (P25101 whole entry): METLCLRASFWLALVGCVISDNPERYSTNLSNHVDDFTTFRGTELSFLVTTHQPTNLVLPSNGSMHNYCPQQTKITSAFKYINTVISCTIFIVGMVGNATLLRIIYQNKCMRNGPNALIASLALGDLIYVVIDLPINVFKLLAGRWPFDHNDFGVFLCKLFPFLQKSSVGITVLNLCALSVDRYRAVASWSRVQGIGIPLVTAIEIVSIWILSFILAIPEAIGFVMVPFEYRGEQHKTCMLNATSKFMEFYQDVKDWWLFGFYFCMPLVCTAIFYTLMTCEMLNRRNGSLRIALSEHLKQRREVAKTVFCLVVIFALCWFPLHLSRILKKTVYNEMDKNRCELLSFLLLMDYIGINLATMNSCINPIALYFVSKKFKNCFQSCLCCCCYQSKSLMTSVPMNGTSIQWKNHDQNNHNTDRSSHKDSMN

[1] = target: T2, Endothelin receptor type B (Homo sapiens, UniProt P24530); test: Antagonist activity towards human recombinant Endothelin B receptor expressed in chinese hamster ovary (CHO) cells determined using [125I]ET1 as radioligand; format: functional, cell-based
T2 sequence (P24530 whole entry): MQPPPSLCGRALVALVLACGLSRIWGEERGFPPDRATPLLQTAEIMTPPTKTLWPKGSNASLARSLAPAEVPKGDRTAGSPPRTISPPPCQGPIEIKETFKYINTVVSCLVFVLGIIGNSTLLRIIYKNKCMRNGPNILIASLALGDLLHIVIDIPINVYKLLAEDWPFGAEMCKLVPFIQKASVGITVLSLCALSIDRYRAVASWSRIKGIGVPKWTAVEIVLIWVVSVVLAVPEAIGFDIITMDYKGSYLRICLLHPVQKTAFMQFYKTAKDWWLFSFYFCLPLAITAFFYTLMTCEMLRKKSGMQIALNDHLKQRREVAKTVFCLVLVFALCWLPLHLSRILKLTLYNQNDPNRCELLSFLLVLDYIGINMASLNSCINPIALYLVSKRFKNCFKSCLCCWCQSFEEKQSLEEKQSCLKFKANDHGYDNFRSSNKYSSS

Endothelin receptor [2] = target: T3, Endothelin receptor (Rattus norvegicus, UniProt P26684+P21451); test: Inhibitory potency at native endothelin A and endothelin B receptors by inhibiting endothelin-1 contractions of rat aortic rings; format: functional
T3 sequence (P26684 whole entry): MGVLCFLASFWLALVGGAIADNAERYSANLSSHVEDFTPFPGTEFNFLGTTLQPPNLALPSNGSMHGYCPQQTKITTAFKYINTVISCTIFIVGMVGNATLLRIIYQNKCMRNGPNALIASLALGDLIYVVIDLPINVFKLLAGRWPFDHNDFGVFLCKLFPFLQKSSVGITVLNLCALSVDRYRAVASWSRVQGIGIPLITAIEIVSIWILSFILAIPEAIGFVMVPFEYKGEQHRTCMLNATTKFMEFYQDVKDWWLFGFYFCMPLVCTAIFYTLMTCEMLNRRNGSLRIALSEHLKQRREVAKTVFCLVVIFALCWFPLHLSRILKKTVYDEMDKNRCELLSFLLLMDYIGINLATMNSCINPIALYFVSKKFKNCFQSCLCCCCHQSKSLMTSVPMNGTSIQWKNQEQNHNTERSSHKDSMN
T3 sequence (P21451 whole entry): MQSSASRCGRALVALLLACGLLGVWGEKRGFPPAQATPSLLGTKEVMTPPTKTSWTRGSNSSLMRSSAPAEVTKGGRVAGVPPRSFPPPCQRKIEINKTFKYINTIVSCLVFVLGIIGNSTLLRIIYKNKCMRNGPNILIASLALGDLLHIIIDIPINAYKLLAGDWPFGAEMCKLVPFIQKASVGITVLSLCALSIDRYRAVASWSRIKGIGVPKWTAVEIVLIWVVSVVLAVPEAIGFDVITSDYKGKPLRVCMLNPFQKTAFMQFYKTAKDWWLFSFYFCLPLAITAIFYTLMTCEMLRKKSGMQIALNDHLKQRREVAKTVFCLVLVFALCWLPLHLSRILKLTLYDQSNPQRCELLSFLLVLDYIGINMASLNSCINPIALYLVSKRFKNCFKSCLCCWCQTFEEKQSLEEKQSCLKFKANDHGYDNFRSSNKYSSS

Rattus norvegicus [3] = species: Rattus norvegicus; test: Maximum effect on reduction of mean arterial blood pressure was determined in rats; format: functional
Procedure, shortened: (§1)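 Single oral dose of 30 mg/kg suspended in 10% arabic gum to hypertensive Dahl salt-sensitive rats carrying telemetry for arterial pressure and heart rate; area between pre- and post-treatment pressure curves calculated; fall in mean arterial pressure and duration of action also taken from recordings.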

Rattus norvegicus [4] = test: In vivo area between curve (ABC) as calculated from the blood pressure recordings before and after administration of 30 mg/kg to hypertensive Dahl salt sensitive rats; number of rats=12; format: functional; procedure, shortened: as §1
Rattus norvegicus [5] = species: Rattus norvegicus; test: Duration of action of compound for reducing the blood pressure of rats was determined; format: functional; procedure, shortened: as §1
Endothelin receptor [6] = target: T3, Endothelin receptor; test: Inhibitory potency at native endothelin A and B receptors by inhibiting sarafotoxin Sf6 contractions of rat tracheal rings; format: functional
Cytochrome P450 2C9 = Cytochrome P450 2C9 (Homo sapiens, UniProt P11712); test: Inhibition of human cytochrome P450 2C9; format: ADME
Procedure, shortened: (§2)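 Human liver microsomes with isoform marker reactions near substrate Km: diclofenac 4'-hydroxylation (2C9), dextromethorphan […] (2D6), midazolam 1'-hydroxylation (3A4); metabolite formation by LC-MS/MS; IC50 reported.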

Cytochrome P450 2D6 = Cytochrome P450 2D6 (Homo sapiens, UniProt P10635); test: Inhibition of human cytochrome P450 2D6; format: ADME; procedure, shortened: as §2
[7] = Log D value was evaluated; format: physicochemical; settings: octanol/water, pH 7.4; read-out: Log D7.4
Procedure, shortened: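 Shake-flask partition, n-octanol versus aqueous phase buffered to pH 7.4 (67 mM KH2PO4/67 mM Na2HPO4), volume ratio 1:9; both phases assayed by HPLC.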

Cytochrome P450 3A4 = Cytochrome P450 3A4 (Homo sapiens, UniProt P08684); test: Inhibition of human cytochrome P450 3A4; format: ADME; procedure, shortened: as §2
Rattus norvegicus [8] = test: In vivo area between curve (ABC) as calculated from the blood pressure recordings before and after administration of 30 mg/kg to hypertensive Dahl salt sensitive rats; number of rats=6; format: functional; procedure, shortened: as §1

Sequence of Cytochrome P450 2D6 (P10635 whole entry): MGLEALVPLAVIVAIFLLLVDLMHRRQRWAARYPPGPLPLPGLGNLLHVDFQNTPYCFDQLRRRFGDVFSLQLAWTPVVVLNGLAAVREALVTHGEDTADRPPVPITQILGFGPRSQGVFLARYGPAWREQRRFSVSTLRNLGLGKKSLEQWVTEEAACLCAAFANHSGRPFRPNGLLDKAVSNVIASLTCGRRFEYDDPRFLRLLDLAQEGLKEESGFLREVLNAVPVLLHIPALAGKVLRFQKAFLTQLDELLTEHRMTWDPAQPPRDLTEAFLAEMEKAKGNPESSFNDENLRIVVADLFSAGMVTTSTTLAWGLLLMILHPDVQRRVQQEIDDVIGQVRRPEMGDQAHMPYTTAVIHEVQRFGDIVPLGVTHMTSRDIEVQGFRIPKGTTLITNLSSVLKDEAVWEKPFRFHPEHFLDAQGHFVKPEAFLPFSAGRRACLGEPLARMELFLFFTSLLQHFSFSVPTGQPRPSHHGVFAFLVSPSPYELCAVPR
Sequence of Cytochrome P450 2C9 (P11712 whole entry, canonical isoform): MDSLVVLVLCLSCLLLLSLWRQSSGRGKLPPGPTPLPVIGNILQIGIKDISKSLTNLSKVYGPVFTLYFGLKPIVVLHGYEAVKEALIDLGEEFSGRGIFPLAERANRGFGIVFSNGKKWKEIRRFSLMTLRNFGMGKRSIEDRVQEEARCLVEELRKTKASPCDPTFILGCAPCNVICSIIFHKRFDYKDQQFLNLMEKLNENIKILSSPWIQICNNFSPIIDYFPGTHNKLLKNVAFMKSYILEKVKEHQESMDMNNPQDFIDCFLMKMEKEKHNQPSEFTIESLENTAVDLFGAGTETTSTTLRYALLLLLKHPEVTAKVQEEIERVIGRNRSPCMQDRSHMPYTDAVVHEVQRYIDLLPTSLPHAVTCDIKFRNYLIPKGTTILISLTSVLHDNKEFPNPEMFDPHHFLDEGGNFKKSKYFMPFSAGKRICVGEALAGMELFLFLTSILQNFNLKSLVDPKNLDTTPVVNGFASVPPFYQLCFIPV
Sequence of Cytochrome P450 3A4 (P08684 whole entry): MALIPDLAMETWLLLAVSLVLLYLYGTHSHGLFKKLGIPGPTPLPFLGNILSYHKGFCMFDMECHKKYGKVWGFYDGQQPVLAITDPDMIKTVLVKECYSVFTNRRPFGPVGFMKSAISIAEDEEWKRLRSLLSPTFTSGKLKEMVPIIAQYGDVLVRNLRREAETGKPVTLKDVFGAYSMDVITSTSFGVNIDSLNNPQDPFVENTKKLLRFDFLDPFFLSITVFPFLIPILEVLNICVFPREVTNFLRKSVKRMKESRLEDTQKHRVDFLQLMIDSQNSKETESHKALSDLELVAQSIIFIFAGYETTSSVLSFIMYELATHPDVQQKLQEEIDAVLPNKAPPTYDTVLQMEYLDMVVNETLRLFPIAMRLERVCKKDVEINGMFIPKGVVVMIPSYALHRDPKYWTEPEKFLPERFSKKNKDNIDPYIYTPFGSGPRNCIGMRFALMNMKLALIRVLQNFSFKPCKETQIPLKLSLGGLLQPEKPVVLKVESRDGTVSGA

SMILES | IC50 (Endothelin-1 receptor) | IC50 [1] | pA2 (Endothelin receptor [2]) | further results
Cc1cc(C)nc(O[C@H](C(=O)O)[C@@]2(c3ccccc3)NCC(=O)N(Cc3ccc(F)cc3)c3ccccc32)n1 (racemic) | 5.9 nM | 49.7 nM | 7.46 | 
COc1ccc(CN2C(=O)CN[C@](c3cccc(C)c3)([C@H](Oc3nc(C)cc(C)n3)C(=O)O)c3ccccc32)cc1 (racemic) | 6.3 nM | 50.7 nM | 6.32 | 
Cc1cc(C)nc(O[C@H](C(=O)O)[C@@]2(c3cccc(-c4ccccc4)c3)NCC(=O)N(Cc3c(Cl)cccc3Cl)c3ccccc32)n1 (racemic) | 16.9 nM | 25 nM | 8.98 | Max effect (Rattus norvegicus [3]): -15 mmHg; ABC (Rattus norvegicus [4]): 200 mmHg·h; Duration of action (Rattus norvegicus [5]): 18 h; pA2 (Endothelin receptor [6]): 7.37
Cc1cc(C)nc(O[C@H](C(=O)O)[C@@]2(c3ccccc3)NCC(=O)N(CCO)c3ccccc32)n1 (racemic) | 6.9 nM | 108 nM | 6.79 | 
Cc1cc(C)nc(O[C@H](C(=O)O)[C@@]2(c3ccccc3)NCC(=O)N(Cc3c(F)cccc3F)c3ccccc32)n1 (racemic) | 1.1 nM | 17.7 nM | 7.83 | 
Cc1cc(C)nc(O[C@H](C(=O)O)[C@@]2(c3ccccc3)NCC(=O)N(Cc3c(Cl)cccc3Cl)c3ccccc32)n1 (racemic) | 1.8 nM | 6.6 nM | 8.55 | 
CCCCc1cccc([C@]2([C@H](Oc3nc(C)cc(C)n3)C(=O)O)NCC(=O)N(Cc3c(F)cccc3Cl)c3ccccc32)c1 (racemic) | 7.6 nM | 7.1 nM | 8.72 | Max effect (Rattus norvegicus [3]): -23 mmHg; ABC (Rattus norvegicus [4]): 409 mmHg·h; Duration of action (Rattus norvegicus [5]): 36 h; pA2 (Endothelin receptor [6]): 7.88
Cc1cc(C)nc(O[C@H](C(=O)O)[C@@]2(c3ccccc3)NCC(=O)N(C)c3ccccc32)n1 (racemic) | 12.3 nM | 184 nM |  | IC50 (Cytochrome P450 2C9): > 50000 nM; IC50 (Cytochrome P450 2D6): > 50000 nM; logD [7]: -2; IC50 (Cytochrome P450 3A4): > 50000 nM
Cc1cc(C)nc(O[C@H](C(=O)O)[C@@]2(c3ccccc3)NCC(=O)N(Cc3c(F)c(F)c(F)c(F)c3F)c3ccccc32)n1 (racemic) | 6.8 nM | 28.8 nM | 7.87 | 
CCCCc1ccc(CN2C(=O)CN[C@](c3ccccc3)([C@H](Oc3nc(C)cc(C)n3)C(=O)O)c3ccccc32)cc1 (racemic) | 3.5 nM | 11.1 nM | 7.84 | 
Cc1cc(C)c(CN2C(=O)CN[C@](c3ccccc3)([C@H](Oc3nc(C)cc(C)n3)C(=O)O)c3ccccc32)c(C)c1 (racemic) | 6.7 nM | 15.5 nM | 8.1 | 
CCCCc1cccc([C@]2([C@H](Oc3nc(C)cc(C)n3)C(=O)O)NCC(=O)N(Cc3ccc(OC)cc3)c3ccccc32)c1 (racemic) | 7.9 nM | 36.5 nM | 7.69 | 
Cc1cc(C)nc(O[C@H](C(=O)O)[C@@]2(c3ccccc3)NCC(=O)N(Cc3ccc(F)c(F)c3F)c3ccccc32)n1 (racemic) | 6.5 nM | 49.7 nM | 7.93 | 
Cc1cc(C)nc(O[C@H](C(=O)O)[C@@]2(c3ccccc3)NCC(=O)N(Cc3c(F)ccc(F)c3F)c3ccccc32)n1 (racemic) | 2.4 nM | 13.2 nM | 8.38 | 
CCCCCCN1C(=O)CN[C@](c2ccccc2)([C@H](Oc2nc(C)cc(C)n2)C(=O)O)c2ccccc21 (racemic) | 23.7 nM | 39.9 nM | 6.71 | 
Cc1cc(C)nc(O[C@H](C(=O)O)[C@@]2(c3ccccc3)NCC(=O)N(Cc3nn[nH]n3)c3ccccc32)n1 (racemic) | 6.6 nM | 65.6 nM | 6.99 | 
Cc1cc(C)nc(O[C@H](C(=O)O)[C@@]2(c3ccccc3)NCC(=O)N(Cc3ccccc3)c3ccccc32)n1 (racemic) | 6.4 nM | 47.4 nM | 7.32 | 
CCCCc1cccc([C@]2([C@H](Oc3nc(C)cc(C)n3)C(=O)O)NCC(=O)N(Cc3c(C)cc(C)cc3C)c3ccccc32)c1 (racemic) | 18.3 nM | 13.6 nM | 7.83 | Max effect (Rattus norvegicus [3]): -21 mmHg; ABC (Rattus norvegicus [4]): 285 mmHg·h; Duration of action (Rattus norvegicus [5]): 24 h; pA2 (Endothelin receptor [6]): 7.44
Cc1cc(C)cc(O[C@H](C(=O)O)[C@@]2(c3ccccc3)NCC(=O)N(Cc3c(F)cccc3Cl)c3ccccc32)c1 (racemic) | 18.9 nM | 184 nM | 6.59 | Max effect (Rattus norvegicus [3]): -13 mmHg; ABC (Rattus norvegicus [4]): 267 mmHg·h; Duration of action (Rattus norvegicus [5]): 30 h; pA2 (Endothelin receptor [6]): 6.89
CCc1cccc([C@]2([C@H](Oc3nc(C)cc(C)n3)C(=O)O)NCC(=O)N(Cc3ccc(OC)cc3)c3ccccc32)c1 (racemic) | 3.1 nM | 68 nM | 7.55 | 
COC(c1ccccc1)(c1ccccc1)[C@H](Oc1nc(C)cc(C)n1)C(=O)O (racemic) [AMBRISENTAN] | 21.7 nM |  | 7.09 | Max effect (Rattus norvegicus [3]): -17 mmHg; Duration of action (Rattus norvegicus [5]): 32 h; ABC (Rattus norvegicus [8]): 409 mmHg·h; pA2 (Endothelin receptor [6]): 5.63
